From ChEMBL document CHEMBL1129791, “Antipsoriatic anthrones with modulated redox properties. 3. 10-thio-substituted 1,8-dihydroxy-9(10H)-anthracenones as inhibitors of keratinocyte growth, 5-lipoxygenase, and the formation of 12(S)-HETE in mouse epidermis” (J Med Chem, 1996)

Assays:
[1] = Half life in DMSO at 25 degrees celsius was determined; format: ADME
[2] = target: T1, Polyunsaturated fatty acid lipoxygenase ALOX12 (Mus musculus, UniProt P39655); experiment: Tested for inhibition of 12-LO (12-lipoxygenase) as an inhibitor of 12(S)-HETE biosynthesis in mouse epidermal homogenates
T1 sequence (P39655 whole entry): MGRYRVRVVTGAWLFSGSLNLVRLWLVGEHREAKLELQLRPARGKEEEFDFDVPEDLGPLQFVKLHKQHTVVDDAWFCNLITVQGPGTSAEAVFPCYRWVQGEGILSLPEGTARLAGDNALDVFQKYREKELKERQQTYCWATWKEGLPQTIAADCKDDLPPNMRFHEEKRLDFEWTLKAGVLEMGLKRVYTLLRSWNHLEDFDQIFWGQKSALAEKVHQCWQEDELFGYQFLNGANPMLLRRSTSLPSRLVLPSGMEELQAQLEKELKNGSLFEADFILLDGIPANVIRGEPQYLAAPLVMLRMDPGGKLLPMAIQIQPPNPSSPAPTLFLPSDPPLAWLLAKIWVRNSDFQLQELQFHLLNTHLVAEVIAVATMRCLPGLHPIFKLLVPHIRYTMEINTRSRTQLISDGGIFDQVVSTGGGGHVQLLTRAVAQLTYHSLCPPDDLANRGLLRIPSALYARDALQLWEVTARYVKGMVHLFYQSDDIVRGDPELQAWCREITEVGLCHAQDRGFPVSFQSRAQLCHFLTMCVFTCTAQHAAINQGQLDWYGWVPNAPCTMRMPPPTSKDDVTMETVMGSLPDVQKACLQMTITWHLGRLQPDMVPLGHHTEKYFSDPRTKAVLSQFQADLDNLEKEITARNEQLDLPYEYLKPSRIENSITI

[3] = Deoxyribose degradation (DD) as umol of malondialdehyde/mmol of deoxyribose released by 75 uM; format: functional
Method in brief: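 Deoxyribose degradation run in 30 mM KH2PO4-KOH buffer, pH 7.4, with 75 µM compound. Incubated 2 h at 37 °C in shaking water bath. TBA-reactive material read at 532 nm and expressed as µmol malondialdehyde per mmol deoxyribose.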

[4] = Half life in ethanol at 25 degrees celsius was determined; format: ADME
[5] = target: T2, Arachidonate 5-lipoxygenase (Bos taurus, UniProt Q9BEG3); experiment: Tested for inhibition of 5-lipoxygenase as inhibition of 5-HETE and LTB4 biosynthesis in bovine PMNL
T2 sequence (Q9BEG3 whole entry): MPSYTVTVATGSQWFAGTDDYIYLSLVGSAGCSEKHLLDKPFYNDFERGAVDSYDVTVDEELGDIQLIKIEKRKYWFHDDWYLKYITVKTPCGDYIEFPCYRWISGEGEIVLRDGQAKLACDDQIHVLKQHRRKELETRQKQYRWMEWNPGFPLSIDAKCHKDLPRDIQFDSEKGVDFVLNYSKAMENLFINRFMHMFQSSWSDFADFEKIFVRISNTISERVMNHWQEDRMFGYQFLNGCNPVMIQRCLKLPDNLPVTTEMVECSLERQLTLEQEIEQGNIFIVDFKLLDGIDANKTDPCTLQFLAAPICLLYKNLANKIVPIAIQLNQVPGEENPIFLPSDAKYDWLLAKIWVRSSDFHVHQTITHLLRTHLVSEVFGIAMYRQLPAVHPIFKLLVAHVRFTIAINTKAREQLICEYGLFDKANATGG

[6] = Acidity constant in aqueous solution was determined; format: ADME
Method in brief: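 UV absorption spectra recorded in buffer solutions spanning pH 2.5–12.0, with measured pH values corrected where needed. Absorbance at pH 2.5 was taken as the neutral species and at pH 12.0 as the fully deprotonated species. pKa was obtained from titration curves of absorbance at suitable wavelengths.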

[7] = tested on: HaCaT; experiment: Tested for antiproliferative activity against HaCaT cells; format: functional, cell-based; details: Homo sapiens
Method in brief: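 HaCaT keratinocytes treated for 48 h. Dispersed cells counted by phase-contrast microscopy. Inhibition = (1 − test/control) × 100, using test N = 3 and control N = 6-8.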

[8] = tested on: HaCaT; experiment: Compound was tested for activity of LDH(mU) release in HaCat cells after treatment with 2 uM compound; format: functional, Homo sapiens
Method in brief: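 Human HaCaT keratinocytes exposed to 2 µM compound for 4 h at 37 °C. Extracellular LDH measured by UV method with pyruvate and NADH, expressed as mU/mL. Vehicle controls run in parallel; N = 3.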

[9] = half life in ethanol at 25 degrees celsius; format: ADME
[10] = half life in DMSO at 25 degrees celsius; format: ADME

Row | half-life [1] | half-life [4] | pKa [6] | Structure (SMILES) | IC50 [2] | DD [3] | IC50 [5] | IC50 [7] | LDH [8] | half-life [9] | half-life [10]
1 |  |  |  | O=C(O)CSC1c2cccc(O)c2C(=O)c2c(O)cccc21 | 30 µM | 6.12 | > 30 µM | > 5 µM |  |  | 
2 |  |  |  | O=C(O)CCSC1c2cccc(O)c2C(=O)c2c(O)cccc21 | 30 µM | 6.34 | 2 µM | 1.9 µM |  |  | 
3 | 28 h | 12 h | 5.4 | O=C1c2c(O)cccc2C(Sc2ccccc2)c2cccc(O)c21 | 30 µM | 4.13 | 8 µM | 3.7 µM |  |  | 
4 |  |  |  | O=C1c2c(O)cccc2C(SCCCS)c2cccc(O)c21 | 30 µM | 4.09 | > 30 µM | 0.8 µM | 369 mU/mL |  | 
5 |  |  |  | COc1ccccc1SC1c2cccc(O)c2C(=O)c2c(O)cccc21 | 3 µM | 4.33 | 6 µM | 4.2 µM |  |  | 
6 |  |  |  | Nc1ccc(SC2c3cccc(O)c3C(=O)c3c(O)cccc32)cc1 | > 30 µM | 1.49 | 7 µM | 0.9 µM | 184 mU/mL |  | 
7 |  |  |  | O=C1c2c(O)cccc2C(Sc2ccccc2O)c2cccc(O)c21 | 30 µM | 3.7 | 5 µM | 1.7 µM | 174 mU/mL |  | 
8 |  |  |  | O=C1c2c(O)cccc2C(SCCc2ccccc2)c2cccc(O)c21 | > 30 µM | 2.78 | 30 µM | 4.7 µM |  | 3 h | 4 h
9 |  |  |  | COC(=O)CCSC1c2cccc(O)c2C(=O)c2c(O)cccc21 | 27 µM | 5.25 | 15 µM | 1.1 µM | 133 mU/mL |  | 
10 | 32 h | 21 h | 7.9 | COc1ccc(SC2c3cccc(O)c3C(=O)c3c(O)cccc32)cc1 | 30 µM | 1.59 | 3 µM | 1.7 µM | 137 mU/mL |  | 
11 |  |  |  | O=C1c2c(O)cccc2C(SCc2ccccc2)c2cccc(O)c21 | 30 µM | 3.74 | > 30 µM | 1.4 µM |  |  | 
12 |  |  |  | COc1cccc(SC2c3cccc(O)c3C(=O)c3c(O)cccc32)c1 | 30 µM | 4.29 |  | 1.8 µM |  |  | 
13 |  |  |  | COC(=O)CSC1c2cccc(O)c2C(=O)c2c(O)cccc21 | > 30 µM | 4.89 | 13 µM | 1.9 µM |  |  | 
14 |  |  |  | CC(SC1c2cccc(O)c2C(=O)c2c(O)cccc21)C(=O)O (stereo not given) | 15 µM | 9.34 | > 30 µM | 0.2 µM |  |  | 
15 |  |  |  | O=C1c2c(O)cccc2C(SCC(O)CO)c2cccc(O)c21 (stereo not given) | > 30 µM | 2.45 | 9 µM | 1.7 µM |  |  | 
16 |  |  |  | NC(CSC1c2cccc(O)c2C(=O)c2c(O)cccc21)C(=O)O (stereo not given) | 30 µM | 2.33 | > 30 µM | > 5 µM |  |  | 
17 |  |  |  | O=C1c2c(O)cccc2C(SCCO)c2cccc(O)c21 | > 30 µM | 2.49 | 2 µM | 1.2 µM | 136 mU/mL |  | 
18 | 26 h | 20 h | 8.4 | Nc1ccccc1SC1c2cccc(O)c2C(=O)c2c(O)cccc21 | 6 µM | 4.76 | 2 µM | 0.1 µM | 255 mU/mL |  | 
19 | 55 h | 34 h | 6.2 | O=C1c2c(O)cccc2C(Sc2ccc(O)cc2)c2cccc(O)c21 | 3 µM | 3.61 | 2 µM | 0.1 µM | 148 mU/mL |  | 
20 |  |  |  | CCOC(=O)CCSC1c2cccc(O)c2C(=O)c2c(O)cccc21 | 30 µM | 5.52 | > 30 µM | 1.6 µM | 124 mU/mL |  | 
21 |  |  |  | O=C1c2c(O)cccc2C(SCCCc2ccccc2)c2cccc(O)c21 |  | 2.71 |  | > 5 µM |  |  | 
22 |  |  |  | CCCSC1c2cccc(O)c2C(=O)c2c(O)cccc21 | > 30 µM | 2.81 | > 30 µM | 1.2 µM | 117 mU/mL |  | 
23 |  |  |  | CCOC(=O)CSC1c2cccc(O)c2C(=O)c2c(O)cccc21 | > 30 µM | 4.51 | > 30 µM | 4.5 µM |  |  | 
24 |  |  |  | CCCCOC(=O)CSC1c2cccc(O)c2C(=O)c2c(O)cccc21 | 30 µM | 4.19 | > 30 µM | 2.1 µM |  |  | 
25 |  |  |  | CCSC1c2cccc(O)c2C(=O)c2c(O)cccc21 | > 30 µM | 4.23 | > 30 µM | 1.4 µM |  |  | 

Row | Structure (SMILES) | half-life [1] | half-life [4] | pKa [6] | IC50 [2] | DD [3] | IC50 [5] | IC50 [7] | LDH [8] | half-life [9] | half-life [10]
26 | COc1ccc(CSC2c3cccc(O)c3C(=O)c3c(O)cccc32)cc1 | 23 h | 5 h | 6.1 | 30 µM | 5.01 | > 30 µM | 3 µM |  |  | 
27 | CCCCOC(=O)CCSC1c2cccc(O)c2C(=O)c2c(O)cccc21 | 11 h | 2 h | 5.7 | 30 µM | 5.38 | 30 µM | 2.3 µM |  |  | 
